Assay results as given in ChEMBL document CHEMBL1156172, “Substituted hydrazinecarbothioamide as potent antitubercular agents: synthesis and quantitative structure-activity relationship (QSAR)” (2010).
Values after ≈ are worked out from the molar mass of the structure shown.

Test system: Mycobacterium tuberculosis
Assay: Antituberculosis activity against Mycobacterium tuberculosis H37Rv after 4 weeks by agar slant proportion method
Type: functional
Conditions: for MIC: Mycobacterium tuberculosis, H37Rv, 672 h
Method in brief: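 M. tuberculosis H37Rv inoculated onto drug-containing slants at 105 bacilli per tube, then incubated 4 weeks at 37 °C (proportion method). MIC taken as the lowest concentration of compound giving no visible growth of the inoculated bacilli; reported in μg/mL.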

With `C/C(=N\NC(=S)Nc1cccc(Cl)c1Cl)c1ccc(Br)cc1` the “-logMIC” value was 0.398 and the MIC was 0.4 µg/mL (≈ 0.959 µM).

With `C/C(=N\NC(=S)Nc1ccc(Br)cc1)c1ccc(Br)cc1` the “-logMIC” value was 0.097 and the MIC was 0.8 µg/mL (≈ 1.87 µM).

With `C/C(=N\NC(=S)Nc1ccc(I)cc1)c1ccc(Br)cc1` the “-logMIC” value was 0.097 and the MIC was 0.8 µg/mL (≈ 1.69 µM).

In the case of `C/C(=N\NC(=S)Nc1ccc(Br)cc1)c1ccc([N+](=O)[O-])cc1`, the “-logMIC” value is reported as -0.796 and the MIC is reported as 6.25 µg/mL (≈ 15.9 µM).

For `C/C(=N\NC(=S)Nc1ccncc1C)c1ccc(Br)cc1`, the MIC was over 12.5 µg/mL.

With `C/C(=N\NC(=S)Nc1cc(C)ccn1)c1ccc(Br)cc1` the “-logMIC” value was 0.398 and the MIC was 0.4 µg/mL (≈ 1.1 µM).

In the case of `C/C(=N\NC(=S)Nc1cc(C)ccn1)c1ccc([N+](=O)[O-])cc1`, the “-logMIC” value is reported as -0.494 and the MIC is reported as 3.12 µg/mL (≈ 9.47 µM).

`C/C(=N\NC(=S)Nc1cccc(Cl)c1Cl)c1ccc([N+](=O)[O-])cc1` showed an MIC of over 12.5 µg/mL.

In the case of `COc1ccc(NNC(=S)N/N=C(\C)c2ccc(Br)cc2)cc1`, the “-logMIC” value is reported as -0.193 and the MIC is reported as 1.56 µg/mL (≈ 3.97 µM).

Compound `CC[C@@H](CO)NCCN[C@@H](CC)CO` [ETHAMBUTOL] has an MIC of 0.1 µg/mL (≈ 0.489 µM).

Work on `COc1ccc(NC(=S)N/N=C(\C)c2ccc([N+](=O)[O-])cc2)cc1` yielded an MIC of over 12.5 µg/mL.

`C/C(=N\NC(=S)Nc1cccc(C)c1)c1ccc([N+](=O)[O-])cc1` showed an MIC of over 12.5 µg/mL.

Work on `C/C(=N\NC(=S)NN1CCN(c2ccccc2Cl)CC1)c1ccc(Br)cc1` yielded an MIC of 3.12 µg/mL (≈ 6.68 µM).

`NNC(=O)c1ccncc1` [ISONIAZID] showed an MIC of 0.02 µg/mL (≈ 0.146 µM).

Compound `C/C(=N\NC(=S)Nc1ccncc1)c1ccc(Br)cc1` has an MIC of over 12.5 µg/mL.

For `C/C(=N\NC(=S)NN)c1ccc(Br)cc1`, the MIC was over 12.5 µg/mL.

For `C/C(=N\NC(=S)NNC(=O)c1cccnc1)c1ccc(Br)cc1`, the “-logMIC” value was -0.796 and the MIC was 6.25 µg/mL (≈ 15.9 µM).

`COc1ccc(NC(=S)N/N=C(\C)c2ccc(Br)cc2)cc1` was tested, and the “-logMIC” value was 0.097 and the MIC was 0.8 µg/mL (≈ 2.11 µM).

With `CC(=O)C1(c2ccccc2)CCN(NC(=S)N/N=C(\C)c2ccc(Br)cc2)CC1` the “-logMIC” value was 0.097 and the MIC was 0.8 µg/mL (≈ 1.69 µM).

For `C/C(=N\NC(=S)Nc1ccccc1F)c1ccc(Br)cc1`, the MIC was 3.12 µg/mL (≈ 8.52 µM).

`C/C(=N\NC(=S)Nc1ccccc1F)c1ccc([N+](=O)[O-])cc1` showed an MIC of over 12.5 µg/mL.

`C/C(=N\NC(=S)Nc1ccccc1[N+](=O)[O-])c1ccc(Br)cc1` was tested, and the “-logMIC” value was 0.398 and the MIC was 0.4 µg/mL (≈ 1.02 µM).

For `C/C(=N\NC(=S)Nc1ccc(I)cc1)c1ccc([N+](=O)[O-])cc1`, the MIC was over 12.5 µg/mL.

For `C/C(=N\NC(=S)NNc1ccc(C)cc1)c1ccc(Br)cc1`, the MIC was 1.56 µg/mL (≈ 4.13 µM).
